Test results reported in ChEMBL document CHEMBL3621064, “Fungal metabolite ophiobolin A as a promising anti-glioma agent: In vivo evaluation, structure-activity relationship and unique pyrrolylation of primary amines” (Bioorg Med Chem Lett, 2015).
Active and inactive are the calls of the source. The rule behind the calls is not given here.

Legend:
SK-MEL-28 = assay: Antiproliferative activity against human SK-MEL-28 cells by MTT assay; format: functional
Summary of the method: (§1)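 Cell lines grown in RPMI with 10% heat-inactivated fetal calf serum, 4 mM glutamine, gentamicin, penicillin and streptomycin. Growth inhibition by colorimetric MTT assay across a five-line panel: U373 GBM, A549 NSCLC and SKMEL-28 melanoma (apoptosis-resistant), plus Hs683 oligodendroglioma and MCF-7 breast (apoptosis-sensitive).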

[1] = Antiproliferative activity against human U373 cells by MTT assay; format: functional, U-373MG ATCC; conditions: U373 MG; summary of the method: as §1
[2] = Antiproliferative activity against human Hs683 cells by MTT assay; format: functional; conditions: Hs 683; summary of the method: as §1
A549 = assay: Antiproliferative activity against human A549 cells by MTT assay; format: functional; summary of the method: as §1
MCF7 = assay: Antiproliferative activity against human MCF7 cells by MTT assay; format: functional; summary of the method: as §1
U-251 [3] = assay: Antitumor activity against luciferase expressing human U251 cells xenografted in mouse assessed as increase in mouse survival at 10 mg/kg, ip dosed as 3 doses per week for 21 days; format: functional, organism-based
Summary of the method: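 Orthotopic mouse GBM model inoculated with 1×10^6 U251-LUC cells; 10 mg/kg IP 3x per week for 21 days, 0.9% saline vehicle control; mice without signs of GBM sacrificed on day 100 after inoculation and counted as long-term survivors; survival monitored.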

Brain = assay: Drug level in brain tumor of luciferase expressing human U251 cells xenografted mouse dosed intravenously and measured after 15 mins; format: ADME, organism-based, U-251; conditions: in vivo, iv, 0.25 h
Summary of the method: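 Single intravenous injection into lateral tail vein of a mouse bearing a brain tumor; brain tumor extract taken 15 min post administration and analysed for intact compound.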

[4] = Growth inhibition of human NCI60 cells; format: functional
U-251 [5] = assay: Antitumor activity against luciferase expressing human U251 cells xenografted in mouse assessed as inhibition of tumor growth at 10 mg/kg, ip dosed as 3 doses per week for 21 days; format: functional, organism-based
Summary of the method: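 Orthotopic U251-luciferase human GBM tumors in mice; 10 mg/kg IP 3x weekly for 21 days versus 0.9% saline vehicle; relative tumor growth followed by temporal bioluminescence imaging.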

| SMILES | GI50 (SK-MEL-28) [nM] | GI50 (A549) [nM] | GI50 (MCF7) [µM] | GI50 [1] [µM] | GI50 [2] [nM] | Activity (U-251 [3]) | Drug uptake (Brain) | GI50 [4] [nM] | TGI (U-251 [5]) |
| --- | --- | --- | --- | --- | --- | --- | --- | --- | --- |
| C#CCOC(C)(C)[C@@H](Br)[C@H]1C[C@H](C)[C@]2(CC[C@]3(C)C[C@H]4[C@H](C(=O)C[C@@]4(C)O)/C(C=O)=C\C[C@H]32)O1 | 600 | 800 | 0.8 | 1.4 | 600 |  |  |  |  |
| CC(=O)O[C@]1(C)Cc2occ3c2[C@@H]1C[C@@]1(C)CC[C@@]2(O[C@@H](C=C(C)C)C[C@@H]2C)[C@@H]1/C=C\3 | 6000 | 6000 | 13 | 8 | 11000 |  |  |  |  |
| CCOC(C)(C)[C@@H](Br)[C@H]1C[C@H](C)[C@]2(CC[C@]3(C)C[C@H]4[C@H](C(=O)C[C@@]4(C)O)/C(C=O)=C\C[C@H]32)O1 | 600 | 900 | 1.2 | 1.2 | 900 |  |  |  |  |
| C#CCCCCOC(C)(C)[C@@H](Br)[C@H]1C[C@H](C)[C@]2(CC[C@]3(C)C[C@H]4[C@H](C(=O)C[C@@]4(C)O)/C(C=O)=C\C[C@H]32)O1 | 600 | 1000 | 1.4 | 2.2 | 800 |  |  |  |  |
| COC(=O)/C=C/C1=C/C[C@@H]2[C@](C)(CC[C@@]23O[C@@H](C=C(C)C)C[C@@H]3C)C[C@H]2[C@@H]1C(=O)C[C@@]2(C)O | 86000 | 59000 | 43 | 86 | 59000 |  |  |  |  |
| CCCO[C@H]1O[C@@]2(OCCC)C[C@@](C)(O)[C@H]3C[C@@]4(C)CC[C@@]5(O[C@@H](C=C(C)C)C[C@@H]5C)[C@@H]4C/C=C/1[C@H]32 | 200 | 300 | 0.2 | 0.4 | 200 |  |  |  |  |
| CC(C)=C[C@H]1C[C@H](C)[C@]2(CC[C@]3(C)C[C@H]4c5c(cn(Cc6ccccc6)c5C[C@@]4(C)O)/C=C\[C@H]32)O1 | 58000 | 51000 | 40 | 69 | 46000 |  |  |  |  |
| C[C@H]1C[C@H](C2OC2(C)C)O[C@@]12CC[C@]1(C)C[C@H]3[C@H](C(=O)C[C@@]3(C)O)/C(C=O)=C\C[C@H]12 (mixture of isomers) | 400 | 600 | 0.6 | 0.6 | 400 |  |  |  |  |
| CC(C)=C[C@H]1C[C@H](C)[C@]2(CC[C@]3(C)C[C@H]4[C@H](C(=O)C[C@@]4(C)O)/C(C=O)=C\C[C@H]32)O1 [OPHIOBOLIN A] | 50 | 100 | 0.06 | 0.06 | 20 | Active | Active | 70 | Active |
| C[C@H]1C[C@H]([C@H](Br)C(C)(C)OCc2cn(Cc3ccccc3)nn2)O[C@@]12CC[C@]1(C)C[C@H]3[C@H](C(=O)C[C@@]3(C)O)/C(C=O)=C\C[C@H]12 | 1000 | 1200 | 1.2 | 3.4 | 800 |  |  |  |  |
| CC(C)=C[C@H]1C[C@H](C)[C@]2(CC[C@]3(C)C[C@H]4c5c(cnnc5C[C@@]4(C)O)CC[C@H]32)O1 | 29000 | 34000 | 27 | 30 | 29000 |  |  |  |  |
| CO[C@H]1O[C@@]2(OC)C[C@@](C)(O)[C@H]3C[C@@]4(C)CC[C@@]5(O[C@@H](C=C(C)C)C[C@@H]5C)[C@@H]4C/C=C/1[C@H]32 | 300 | 300 | 0.4 | 0.4 | 400 |  |  |  |  |
| CC(C)=C[C@H]1C[C@H](C)[C@]2(CC[C@]3(C)C[C@@H]4C(C)=CC(=O)[C@H]4/C(C=O)=C\C[C@H]32)O1 [3-ANHYDRO-6-EPI-OPHIOBOLIN A] | 8000 | 9000 | 10 | 18 | 8000 |  |  |  |  |

The next lines start with results.

| GI50 (SK-MEL-28) [nM] | GI50 (A549) [nM] | GI50 (MCF7) [µM] | SMILES | GI50 [1] [µM] | GI50 [2] [nM] | Activity (U-251 [3]) | Drug uptake (Brain) | GI50 [4] [nM] | TGI (U-251 [5]) |
| --- | --- | --- | --- | --- | --- | --- | --- | --- | --- |
| 28000 | 27000 | 26 | CC(C)=C[C@H]1C[C@H](C)[C@]2(CC[C@]3(C)C[C@H]4[C@H](C(=O)C[C@@]4(C)O)C(/C=C/C#N)=C\C[C@H]32)O1 | 27 | 22000 |  |  |  |  |
| 24000 | 26000 | 14 | CC(C)=C[C@H]1C[C@H](C)[C@]2(CC[C@]3(C)C[C@H]4c5c(cn(CCCCCCn6cc7c8c6C[C@@](C)(O)[C@H]8C[C@@]6(C)CC[C@@]8(O[C@@H](C=C(C)C)C[C@@H]8C)[C@@H]6/C=C\7)c5C[C@@]4(C)O)/C=C\[C@H]32)O1 | 30 | 25000 |  |  |  |  |
| 3000 | 3000 | 4 | CC(=O)N[C@@H](CCCC/N=C/C1=C/C[C@@H]2[C@](C)(CC[C@@]23O[C@@H](C=C(C)C)C[C@@H]3C)C[C@H]2[C@@H]1C(=O)C[C@@]2(C)O)C(=O)O | 4 | 3000 |  |  |  |  |
| > 100000 | > 100000 | > 100 | CC(=O)N[C@@H](CCCCn1cc2c3c1C[C@@](C)(O)[C@H]3C[C@@]1(C)CC[C@@]3(O[C@@H](C=C(C)C)C[C@@H]3C)[C@@H]1/C=C\2)C(=O)O | > 100 | > 100000 |  |  |  |  |
| 23000 | 15000 | 12 | C#CCCCOC(=O)/C=C/C1=C/C[C@@H]2[C@](C)(CC[C@@]23O[C@@H](C=C(C)C)C[C@@H]3C)C[C@H]2[C@@H]1C(=O)C[C@@]2(C)O | 20 | 12000 |  |  |  |  |
| 33000 | 35000 | 23 | CC(C)=C[C@H]1C[C@H](C)[C@]2(CC[C@]3(C)C[C@H]4c5c(cn(CCc6ccc(O)cc6)c5C[C@@]4(C)O)/C=C\[C@H]32)O1 | 54 | 33000 |  |  |  |  |
| 100 | 300 | 0.2 | CCOC1O[C@@]2(OCC)C[C@@](C)(O)[C@H]3C[C@@]4(C)CC[C@@]5(O[C@@H](C=C(C)C)C[C@@H]5C)[C@@H]4C/C=C/1[C@H]32 (mixture of isomers) | 0.4 | 200 |  |  |  |  |
